Experimental data from ChEMBL document CHEMBL3751743, “Synthesis and anti-cancer screening of novel heterocyclic-(2H)-1,2,3-triazoles as potential anti-cancer agents” (Medchemcomm, 2015).
The source made the active and inactive calls. The rule behind the calls is not given here.

Legend:
[1] = Cytotoxicity against human DU145 cells after 48 hrs by SRB assay; assay type: functional; conditions: DU-145, 48 h
Outline: (§1)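 NCI-60 five-dose screen: compounds dissolved in DMSO/H2O, tested at five 10-fold dilutions (10^-4 to 10^-8 M) for 48 h. Growth measured by sulforhodamine B optical density at time zero and after 48 h drug or vehicle exposure. Percentage growth calculated relative to control. GI50 is the molar concentration giving 50% reduction in net cell growth versus day-0 cell numbers.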

MCF7 = assay: Cytotoxicity against human MCF7 cells after 48 hrs by SRB assay; assay type: functional; conditions: MCF7, 48 h; outline: as §1
MDA-MB-231 = assay: Cytotoxicity against human MDA-MB-231 cells after 48 hrs by SRB assay; assay type: functional; conditions: MDA-MB-231, 48 h; outline: as §1
[2] = Cytotoxicity against human Hs 578T cells after 48 hrs by SRB assay; assay type: functional; outline: as §1
[3] = Cytotoxicity against human BT549 cells after 48 hrs by SRB assay; assay type: functional; conditions: BT-549, 48 h; outline: as §1
T47D = assay: Cytotoxicity against human T47D cells after 48 hrs by SRB assay; assay type: functional
Outline: (§2)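 NCI-60 five-dose screen. Compounds dissolved in DMSO/H2O and tested at five 10-fold dilutions (10^-4 to 10^-8 M) for 48 h. Growth read by sulforhodamine B optical density at time zero and after 48 h of exposure to compound or vehicle. Percent growth calculated against control. GI50 is the molar concentration giving 50% reduction in net cell growth relative to cell number on day 0.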

MDA-MB-468 = assay: Cytotoxicity against human MDA-MB-468 cells after 48 hrs by SRB assay; assay type: functional; conditions: MDA-MB-468, 48 h; outline: as §1
Tubulin (Sus scrofa) = Tubulin (Sus scrofa) (UniProt P02554+P02550); assay: Inhibition of porcine brain tubulin polymerization at 200 uM by spectrophotometric analysis
CCRF-CEM = assay: Cytotoxicity against human CCRF-CEM cells after 48 hrs by SRB assay; assay type: functional; outline: as §1
[4] = Cytotoxicity against human HL-60(TB) cells after 48 hrs by SRB assay; assay type: functional; conditions: HL-60, 48 h; outline: as §1
K562 = assay: Cytotoxicity against human K562 cells after 48 hrs by SRB assay; assay type: functional; conditions: K562, 48 h; outline: as §1
[5] = Cytotoxicity against human MOLT4 cells after 48 hrs by SRB assay; assay type: functional; conditions: MOLT-4, 48 h; outline: as §1
[6] = Cytotoxicity against human RPMI8226 cells after 48 hrs by SRB assay; assay type: functional; conditions: RPMI-8226, 48 h; outline: as §1
A549 = assay: Cytotoxicity against human A549 cells after 48 hrs by SRB assay; assay type: functional; conditions: A549, 48 h; outline: as §1
EKVX = assay: Cytotoxicity against human EKVX cells after 48 hrs by SRB assay; assay type: functional
Outline: (§3)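 NCI-60 five-dose screen: compounds in DMSO/H2O tested at 10^-4 to 10^-8 M (10-fold steps) for 48 h. Cell mass read by sulforhodamine B optical density at time zero and after exposure to compound or vehicle. GI50 is the concentration giving 50% reduction in net cell growth relative to day-0 cell numbers.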

[7] = Cytotoxicity against human HOP62 cells after 48 hrs by SRB assay; assay type: functional; conditions: HOP-62, 48 h; outline: as §3
[8] = Cytotoxicity against human HOP92 cells after 48 hrs by SRB assay; assay type: functional; conditions: HOP-92, 48 h; outline: as §1
NCI-H226 = assay: Cytotoxicity against human NCI-H226 cells after 48 hrs by SRB assay; assay type: functional; conditions: NCI-H226, 48 h; outline: as §1
NCI-H23 = assay: Cytotoxicity against human NCI-H23 cells after 48 hrs by SRB assay; assay type: functional; conditions: NCI-H23, 48 h; outline: as §1
NCI-H460 = assay: Cytotoxicity against human NCI-H460 cells after 48 hrs by SRB assay; assay type: functional; conditions: NCI-H460, 48 h; outline: as §1
NCI-H522 = assay: Cytotoxicity against human NCI-H522 cells after 48 hrs by SRB assay; assay type: functional; conditions: NCI-H522, 48 h; outline: as §1
[9] = Cytotoxicity against human COLO205 cells after 48 hrs by SRB assay; assay type: functional; conditions: COLO 205, 48 h; outline: as §1
[10] = Cytotoxicity against human HCC2998 cells after 48 hrs by SRB assay; assay type: functional; conditions: HCC 2998, 48 h; outline: as §1
[11] = Cytotoxicity against human HCT116 cells after 48 hrs by SRB assay; assay type: functional; conditions: HCT-116, 48 h; outline: as §1
[12] = Cytotoxicity against human HCT15 cells after 48 hrs by SRB assay; assay type: functional; conditions: HCT-15, 48 h; outline: as §1
HT-29 = assay: Cytotoxicity against human HT-29 cells after 48 hrs by SRB assay; assay type: functional; conditions: HT-29, 48 h; outline: as §1
KM12 = assay: Cytotoxicity against human KM12 cells after 48 hrs by SRB assay; assay type: functional; conditions: KM12, 48 h; outline: as §1
[13] = Cytotoxicity against human SW620 cells after 48 hrs by SRB assay; assay type: functional; conditions: SW-620, 48 h; outline: as §1
[14] = Cytotoxicity against human SF268 cells after 48 hrs by SRB assay; assay type: functional; conditions: SF-268, 48 h; outline: as §1
[15] = Cytotoxicity against human SF295 cells after 48 hrs by SRB assay; assay type: functional; conditions: SF-295, 48 h; outline: as §1
[16] = Cytotoxicity against human SF539 cells after 48 hrs by SRB assay; assay type: functional; conditions: SF-539, 48 h; outline: as §1
[17] = Cytotoxicity against human SNB19 cells after 48 hrs by SRB assay; assay type: functional; conditions: SNB-19, 48 h; outline: as §1
U-251 = assay: Cytotoxicity against human U251 cells after 48 hrs by SRB assay; assay type: functional; conditions: U-251, 48 h; outline: as §2
[18] = Cytotoxicity against human LOXIMVI cells after 48 hrs by SRB assay; assay type: functional; conditions: LOX IMVI; outline: as §1
Malme-3M = assay: Cytotoxicity against human MALME-3M cells after 48 hrs by SRB assay; assay type: functional; outline: as §3
M14 = assay: Cytotoxicity against human M14 cells after 48 hrs by SRB assay; assay type: functional; conditions: M14, 48 h; outline: as §1
MDA-MB-435 = assay: Cytotoxicity against human MDA-MB-435 cells after 48 hrs by SRB assay; assay type: functional; conditions: MDA-MB-435, 48 h; outline: as §1
SK-MEL-2 = assay: Cytotoxicity against human SK-MEL-2 cells after 48 hrs by SRB assay; assay type: functional; conditions: SK-MEL-2, 48 h; outline: as §1
SK-MEL-28 = assay: Cytotoxicity against human SK-MEL-28 cells after 48 hrs by SRB assay; assay type: functional; conditions: SK-MEL-28, 48 h; outline: as §1
SK-MEL-5 = assay: Cytotoxicity against human SK-MEL-5 cells after 48 hrs by SRB assay; assay type: functional; conditions: SK-MEL-5, 48 h; outline: as §1
[19] = Cytotoxicity against human UACC257 cells after 48 hrs by SRB assay; assay type: functional; conditions: UACC-257, 48 h; outline: as §2
[20] = Cytotoxicity against human UACC62 cells after 48 hrs by SRB assay; assay type: functional; conditions: UACC-62, 48 h; outline: as §2
[21] = Cytotoxicity against human IGROV1 cells after 48 hrs by SRB assay; assay type: functional; conditions: IGROV-1, 48 h; outline: as §3
[22] = Cytotoxicity against human OVCAR3 cells after 48 hrs by SRB assay; assay type: functional; conditions: OVCAR-3, 48 h; outline: as §1
[23] = Cytotoxicity against human OVCAR5 cells after 48 hrs by SRB assay; assay type: functional; conditions: OVCAR-5, 48 h; outline: as §1
[24] = Cytotoxicity against human OVCAR8 cells after 48 hrs by SRB assay; assay type: functional; conditions: OVCAR-8, 48 h; outline: as §1
[25] = Cytotoxicity against human NCI-ADR-RES cells after 48 hrs by SRB assay; assay type: functional; outline: as §1
[26] = Cytotoxicity against human SKOV3 cells after 48 hrs by SRB assay; assay type: functional; conditions: SK-OV-3, 48 h; outline: as §1
786-0 = assay: Cytotoxicity against human 786-0 cells after 48 hrs by SRB assay; assay type: functional; conditions: 786-0, 48 h; outline: as §1
A498 = assay: Cytotoxicity against human A498 cells after 48 hrs by SRB assay; assay type: functional; conditions: A498, 48 h; outline: as §1
ACHN = assay: Cytotoxicity against human ACHN cells after 48 hrs by SRB assay; assay type: functional; outline: as §1
[27] = Cytotoxicity against human Caki1 cells after 48 hrs by SRB assay; assay type: functional; conditions: CAKI-1, 48 h; outline: as §1
[28] = Cytotoxicity against human RXF393 cells after 48 hrs by SRB assay; assay type: functional; conditions: RXF 393, 48 h; outline: as §1
[29] = Cytotoxicity against human TK10 cells after 48 hrs by SRB assay; assay type: functional; conditions: TK-10, 48 h; outline: as §2
[30] = Cytotoxicity against human UO31 cells after 48 hrs by SRB assay; assay type: functional; conditions: UO-31, 48 h; outline: as §2
[31] = Cytotoxicity against human PC3 cells after 48 hrs by SRB assay; assay type: functional; conditions: PC-3, 48 h; outline: as §1

Chain of Tubulin (Sus scrofa) (P02550 whole entry, looked up): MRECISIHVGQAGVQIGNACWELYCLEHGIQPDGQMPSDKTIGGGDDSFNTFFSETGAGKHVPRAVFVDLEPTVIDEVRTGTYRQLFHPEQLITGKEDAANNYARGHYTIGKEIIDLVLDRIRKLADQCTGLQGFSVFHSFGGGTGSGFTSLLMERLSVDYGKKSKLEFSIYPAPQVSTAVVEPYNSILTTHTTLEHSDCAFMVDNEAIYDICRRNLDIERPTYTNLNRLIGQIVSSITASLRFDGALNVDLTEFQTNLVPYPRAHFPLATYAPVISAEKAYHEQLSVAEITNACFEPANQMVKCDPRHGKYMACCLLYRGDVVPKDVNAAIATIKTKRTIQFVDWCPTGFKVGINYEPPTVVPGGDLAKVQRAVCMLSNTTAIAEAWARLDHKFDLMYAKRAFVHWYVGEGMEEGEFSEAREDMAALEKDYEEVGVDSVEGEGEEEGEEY
Chain of Tubulin (Sus scrofa) (P02554 whole entry, looked up): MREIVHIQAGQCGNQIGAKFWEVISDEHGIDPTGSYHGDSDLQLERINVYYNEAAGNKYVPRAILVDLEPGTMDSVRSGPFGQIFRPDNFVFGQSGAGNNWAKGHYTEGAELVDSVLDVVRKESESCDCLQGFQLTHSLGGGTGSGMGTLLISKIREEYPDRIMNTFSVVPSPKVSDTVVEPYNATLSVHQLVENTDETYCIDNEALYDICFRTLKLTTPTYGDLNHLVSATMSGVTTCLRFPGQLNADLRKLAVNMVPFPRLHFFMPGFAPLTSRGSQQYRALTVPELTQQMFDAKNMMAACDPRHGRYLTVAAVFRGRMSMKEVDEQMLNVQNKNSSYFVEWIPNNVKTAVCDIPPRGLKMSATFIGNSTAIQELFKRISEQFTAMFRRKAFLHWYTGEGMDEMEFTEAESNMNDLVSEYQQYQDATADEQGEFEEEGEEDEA

COc1cc(-c2nn(C)nc2-c2cc3ccccc3s2)cc(OC)c1OC
GI50 [1]: 263 nM
GI50 (MCF7): 40 nM
GI50 (MDA-MB-231): 1600 nM
GI50 [2]: 270 nM
GI50 [3]: 422 nM
GI50 (T47D): > 100000 nM
GI50 (MDA-MB-468): 82 nM
inhibition (Tubulin (Sus scrofa)): inactive
GI50 (CCRF-CEM): 220 nM
GI50 [4]: 48 nM
GI50 (K562): 42 nM
GI50 [5]: 333 nM
GI50 [6]: 362 nM
GI50 (A549): 167 nM
GI50 (EKVX): 466 nM
GI50 [7]: 553 nM
GI50 [8]: 80 nM
GI50 (NCI-H226): > 100000 nM
GI50 (NCI-H23): 392 nM
GI50 (NCI-H460): 69 nM
GI50 (NCI-H522): 23 nM
GI50 [9]: 82 nM
GI50 [10]: 407 nM
GI50 [11]: 73 nM
GI50 [12]: 58 nM
GI50 (HT-29): 55 nM
GI50 (KM12): 54 nM
GI50 [13]: 63 nM
GI50 [14]: 630 nM
GI50 [15]: 36 nM
GI50 [16]: 149 nM
GI50 [17]: 254 nM
GI50 (U-251): 78 nM
GI50 [18]: 168 nM
GI50 (Malme-3M): 16900 nM
GI50 (M14): 76 nM
GI50 (MDA-MB-435): 25 nM
GI50 (SK-MEL-2): 59 nM
GI50 (SK-MEL-28): 13000 nM
GI50 (SK-MEL-5): 225 nM
GI50 [19]: 51600 nM
GI50 [20]: 53 nM
GI50 [21]: 707 nM
GI50 [22]: 354 nM
GI50 [23]: 2360 nM
GI50 [24]: 352 nM
GI50 [25]: 103 nM
GI50 [26]: 311 nM
GI50 (786-0): 312 nM
GI50 (A498): 41 nM
GI50 (ACHN): 294 nM
GI50 [27]: 3770 nM
GI50 [28]: 286 nM
GI50 [29]: 578 nM
GI50 [30]: 744 nM
GI50 [31]: 77 nM
